In brackets after ≈: the same amount, converted by molar mass.
Legend:
[1] = Kinetic solubility in pH 7.4 PBS buffer by LC-UV assay; assay type: physicochemical; conditions: read-out: Kinetic_solubility
Method in brief: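 Compound from a 10 mM DMSO stock diluted to a nominal 200 µM in 0.1 M potassium phosphate/0.8% NaCl pH 7.4 (2% DMSO final), n=2. Shaken 2 h at room temperature, then filtered. Filtrate quantified by LC-UV against 200 µM and 10 µM DMSO standards, with MS peak confirmation.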

[2] = AUC/dose in C57BL/6J mouse plasma at 3 mg/kg, iv administered as single dose by LC-MS/MS analysis; assay type: ADME, organism-based; conditions: in vivo
Method in brief: (§1)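 Male C57BL/6 mice, single intravenous dose as solution in 10:50:40 DMSO:PEG400:H2O (5 mL/kg). Plasma by cardiac puncture and brain collected at set times, n=3 per time point. LC-MS/MS quantitation with diclofenac IS. Composite non-compartmental parameters from mean concentrations; C0 back-extrapolated from first two points; kel from at least last three concentrations; AUC dose-normalized.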

[3] = AUC/dose in C57BL/6J mouse brain at 3 mg/kg, iv administered as single dose by LC-MS/MS analysis; assay type: ADME, organism-based; conditions: in vivo; method in brief: as §1
[4] = Volume of distribution at steady state in C57BL/6J mouse at 3 mg/kg, iv administered as single dose by LC-MS/MS analysis; assay type: ADME, organism-based; conditions: in vivo, read-out: Vdss
Method in brief: (§2)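 Male mice given a single iv dose of 3 mg/kg in 10:50:40 DMSO:PEG400:H2O (5 mL/kg). Plasma (cardiac puncture) and brain collected, n=3 per time point, and measured by LC-MS/MS. Non-compartmental parameters from mean concentrations, with C0 back-extrapolated; AUC by linear trapezoidal method, dose-normalised.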

[5] = Ratio of AUC/dose in brain to plasma of C57BL/6J mouse at 3 mg/kg, iv administered as single dose by LC-MS/MS analysis; assay type: ADME, organism-based; conditions: brain and plasma, read-out: BPR; method in brief: as §2
[6] = Unbound brain-to-plasma concentration ratio in C57BL/6J mouse at 3 mg/kg, iv administered as single dose by LC-MS/MS analysis; assay type: ADME, organism-based; conditions: brain and plasma, read-out: K(p,uu,brain)
[7] = AUC/dose in C57BL/6J mouse plasma at 10 mg/kg, po by LC-MS/MS analysis; assay type: ADME, organism-based; conditions: in vivo
Method in brief: (§3)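 Male C57BL/6 mice, single oral dose as fine suspension in 10% or 20% hydroxypropyl-beta-cyclodextrin in water (10 mL/kg). Terminal cardiac-puncture plasma and saline-rinsed brain, n=3 per time point; brain homogenized in acetonitrile:water 3:1. LC-MS/MS with diclofenac IS; LLOQ 6 nM plasma, 21 nM brain. Composite non-compartmental analysis of mean concentrations; AUC normalized to actual dose.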

[8] = Oral bioavailability in C57BL/6J mouse plasma at 10 mg/kg by LC-MS/MS analysis; assay type: ADME, organism-based
Method in brief: (§4)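 Male mice given a single oral dose of 10, 30 or 100 mg/kg as a fine suspension in 10% or 20% hydroxypropyl-β-cyclodextrin (10 mL/kg). Plasma and brain collected (n=3/time point) and measured by LC-MS/MS. Non-compartmental analysis on mean concentrations; AUC dose-normalised. %F = normalised po AUCinf / normalised iv AUCinf.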

[9] = Cmax/dose in C57BL/6J mouse plasma at 10 mg/kg, po by LC-MS/MS analysis; assay type: ADME, organism-based; conditions: in vivo; method in brief: as §3
[10] = Tmax in C57BL/6J mouse plasma at 10 mg/kg, po by LC-MS/MS analysis; assay type: ADME, organism-based; method in brief: as §4
[11] = AUC/dose in C57BL/6J mouse plasma at 30 mg/kg, po by LC-MS/MS analysis; assay type: ADME, organism-based; conditions: in vivo; method in brief: as §3
[12] = Oral bioavailability in C57BL/6J mouse plasma at 30 mg/kg by LC-MS/MS analysis; assay type: ADME, organism-based; method in brief: as §4
[13] = Cmax/dose in C57BL/6J mouse plasma at 30 mg/kg, po by LC-MS/MS analysis; assay type: ADME, organism-based; conditions: in vivo; method in brief: as §3
[14] = Tmax in C57BL/6J mouse plasma at 30 mg/kg, po by LC-MS/MS analysis; assay type: ADME, organism-based; method in brief: as §4
[15] = AUC/dose in C57BL/6J mouse plasma at 100 mg/kg, po by LC-MS/MS analysis; assay type: ADME, organism-based; conditions: in vivo; method in brief: as §3
[16] = Oral bioavailability in C57BL/6J mouse plasma at 100 mg/kg by LC-MS/MS analysis; assay type: ADME, organism-based; method in brief: as §4
[17] = Cmax/dose in C57BL/6J mouse plasma at 100 mg/kg, po by LC-MS/MS analysis; assay type: ADME, organism-based; conditions: in vivo; method in brief: as §3
[18] = Tmax in C57BL/6J mouse plasma at 100 mg/kg, po by LC-MS/MS analysis; assay type: ADME, organism-based; method in brief: as §4
[19] = AUC/dose in C57BL/6J mouse brain at 10 mg/kg, po by LC-MS/MS analysis; assay type: ADME, organism-based; conditions: in vivo; method in brief: as §3
[20] = Cmax/dose in C57BL/6J mouse brain at 10 mg/kg, po by LC-MS/MS analysis; assay type: ADME, organism-based; conditions: in vivo; method in brief: as §3
[21] = Tmax in C57BL/6J mouse brain at 10 mg/kg, po by LC-MS/MS analysis; assay type: ADME, organism-based; method in brief: as §4
[22] = Ratio of AUC/dose in brain to plasma of C57BL/6J mouse at 10 mg/kg, po administered as single dose by LC-MS/MS analysis; assay type: ADME, organism-based; conditions: brain and plasma, read-out: BPR; method in brief: as §4
[23] = Unbound brain-to-plasma concentration ratio in C57BL/6J mouse at 10 mg/kg, po administered as single dose by LC-MS/MS analysis; assay type: ADME, organism-based; conditions: brain and plasma, read-out: K(p,uu,brain)
[24] = AUC/dose in C57BL/6J mouse brain at 30 mg/kg, po by LC-MS/MS analysis; assay type: ADME, organism-based; conditions: in vivo; method in brief: as §3
[25] = Cmax/dose in C57BL/6J mouse brain at 30 mg/kg, po by LC-MS/MS analysis; assay type: ADME, organism-based; conditions: in vivo; method in brief: as §3
[26] = Tmax in C57BL/6J mouse brain at 30 mg/kg, po by LC-MS/MS analysis; assay type: ADME, organism-based; method in brief: as §4
[27] = Ratio of AUC/dose in brain to plasma of C57BL/6J mouse at 30 mg/kg, po administered as single dose by LC-MS/MS analysis; assay type: ADME, organism-based; conditions: brain and plasma, read-out: BPR; method in brief: as §4
[28] = Unbound brain-to-plasma concentration ratio in C57BL/6J mouse at 30 mg/kg, po administered as single dose by LC-MS/MS analysis; assay type: ADME, organism-based; conditions: brain and plasma, read-out: K(p,uu,brain)
[29] = AUC/dose in C57BL/6J mouse brain at 100 mg/kg, po by LC-MS/MS analysis; assay type: ADME, organism-based; conditions: in vivo; method in brief: as §3
[30] = Cmax/dose in C57BL/6J mouse brain at 100 mg/kg, po by LC-MS/MS analysis; assay type: ADME, organism-based; conditions: in vivo; method in brief: as §3
[31] = Tmax in C57BL/6J mouse brain at 100 mg/kg, po by LC-MS/MS analysis; assay type: ADME, organism-based; method in brief: as §4
[32] = Ratio of AUC/dose in brain to plasma of C57BL/6J mouse at 100 mg/kg, po administered as single dose by LC-MS/MS analysis; assay type: ADME, organism-based; conditions: brain and plasma, read-out: BPR; method in brief: as §4
[33] = Unbound brain-to-plasma concentration ratio in C57BL/6J mouse at 100 mg/kg, po administered as single dose by LC-MS/MS analysis; assay type: ADME, organism-based; conditions: brain and plasma, read-out: K(p,uu,brain)

solubility kinetic [1]: 11 µg/mL (≈ 27 µM)
AUC/dose [2]: 2700 nM·kg·h/mg
AUC/dose [3]: 3500 nM·kg·h/mg
Vd [4]: 1.6 L/kg
Kp [5]: 1.3
Kp uu [6]: 0.44
AUC/dose [7]: 2400 nM·kg·h/mg
bioavailability [8]: 89%
Cmax/dose [9]: 850 nM·kg/mg
Tmax [10]: 60 min
AUC/dose [11]: 3000 nM·kg·h/mg
bioavailability [12]: 111%
Cmax/dose [13]: 890 nM·kg/mg
Tmax [14]: 15 min
AUC/dose [15]: 1800 nM·kg·h/mg
bioavailability [16]: 67%
Cmax/dose [17]: 450 nM·kg/mg
Tmax [18]: 15 min
AUC/dose [19]: 3200 nM·kg·h/mg
Cmax/dose [20]: 950 nM·kg/mg
Tmax [21]: 60 min
Kp [22]: 1.3
Kp uu [23]: 0.45
AUC/dose [24]: 3300 nM·kg·h/mg
Cmax/dose [25]: 880 nM·kg/mg
Tmax [26]: 30 min
Kp [27]: 1.1
Kp uu [28]: 0.37
AUC/dose [29]: 2600 nM·kg·h/mg
Cmax/dose [30]: 850 nM·kg/mg
Tmax [31]: 60 min
Kp [32]: 1.4
Kp uu [33]: 0.49
Compound: COc1ccc2c(c1)Cc1cccc(-c3cc(=O)cc(N4CCOCC4)o3)c1S2

From ChEMBL document CHEMBL4680114, “Optimization of Potent and Selective Ataxia Telangiectasia-Mutated Inhibitors Suitable for a Proof-of-Concept Study in Huntington's Disease Models” (J Med Chem, 2019)
